Each structure is given as a SMILES string. Peptide text beside a SMILES is read from it. * marks the point of attachment. Hydrocinnamoyl = O=C(CCc1ccccc1)*; Palmitoyl = CCCCCCCCCCCCCCCC(=O)*; pNA = O=[N+]([O-])c1ccc(N*)cc1; Undecanoyl = CCCCCCCCCCC(=O)*; Nicotinoyl = O=C(c1cccnc1)*; NHPh = c1ccc(N*)cc1

The species entered for the assay is Rattus norvegicus. Kind of assay: Inhibition of rat recombinant Rab geranylgeranyltransferase at 100 uM in presence of canine Rab7 and rat REP1 NBD-FPP based continuous fluorimetric assay. In short, it runs like this:
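Continuous fluorometric assay in 96/384-well format: 3 μM Rab7, 3 μM REP1, 9 μM NBD-FPP and 400 nM RabGGTase, with or without inhibitor. […] IC50 was calculated from three independent measurements.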
For `CC(C)(C)Oc1ccc(C[C@H](NC(=O)CNC(=O)[C@H](CCCCN)NC(=O)c2coc(-c3ccccc3)n2)C(=O)O)cc1`, the inhibition is 93%.
Under `O=C(CNC(=O)c1coc(-c2ccccc2)n1)N[C@@H](Cc1c[nH]cn1)C(=O)N[C@@H](Cc1ccccc1)C(=O)O` stands 84%; under `O=C(N[C@@H](CO)C(=O)N[C@@H](Cc1ccccc1)C(=O)N[C@@H](CO)C(=O)OCCCl)C(Br)C(Br)c1ccc(F)cc1` (some centres undefined), 98%.
As for `COC(=O)[C@H](CCC(=O)O)NC(=O)[C@H](C)NC(=O)[C@@H](NC(=O)c1ccc(-c2ccccc2)cc1)[C@@H](C)O`, the inhibition came out at 101%.
Under `CCCCCCCCCCC(=O)N[C@@H](Cc1ccc(O)cc1)C(=O)N[C@@H](Cc1cnc[nH]1)C(=O)N[C@@H](Cc1ccc(O)cc1)C(=O)NCCCn1ccnc1` stands 32%; under `CCCCCCCCCCC(=O)N[C@@H](Cc1ccc(O)cc1)C(=O)N[C@@H](Cc1c[nH]cn1)C(=O)N[C@@H](Cc1c[nH]cn1)C(=O)Nc1ccccc1N`, 87%; under `CC(C)C[C@H](NC(=O)[C@H](CO)NC(=O)[C@H](Cc1ccccc1)NC(=O)/C=C/c1ccc(F)cc1)C(=O)NNc1ccccc1`, 95%.
Under `COC(=O)[C@H](Cc1ccccc1)NC(=O)[C@H](Cc1ccccc1)NC(=O)[C@H](CC(C)C)NC(=O)/C=C/c1ccccc1` stands -2%.
Under `CCCCCCCCCCC(=O)N[C@@H](Cc1c[nH]cn1)C(=O)N[C@@H](Cc1ccccc1)C(=O)N[C@@H](Cc1ccc(O)cc1)C(N)=O` (Undecanoyl-His-Phe-Tyr-NH2) stands 45%; under `C[C@H](NC(=O)[C@@H](NC(=O)c1ccc(-c2ccccc2)cc1)[C@@H](C)O)C(=O)N[C@@H](CCC(=O)O)C(N)=O`, 82%.
As for `CCCCCCCCCCCOc1ccc(C(=O)N[C@@H](Cc2ccc(O)cc2)C(=O)N[C@@H](Cc2ccc(O)cc2)C(=O)N[C@@H](Cc2ccc(O)cc2)C(=O)OCCCl)cc1`, the inhibition was determined as 107%.
Under `CCCCCCCCCCCCCCCCNC(=O)[C@H](CC1CCCC1)NC(=O)[C@H](CCC(N)=O)NC(=O)[C@@H](NC(=O)CCC(O)CBr)[C@@H](C)O` (some centres undefined) stands 75%; under `O=C(CNC(=O)[C@H](Cc1ccc(O)cc1)NC(=O)c1ccc(F)cc1F)N[C@@H](Cc1ccc(O)cc1)C(=O)O`, 90%; under `NC(=O)CC[C@H](NC(=O)[C@H](Cc1ccccc1)NC(=O)[C@H](CO)NC(=O)CCc1ccccc1)C(=O)Nc1ccc([N+](=O)[O-])cc1` (Hydrocinnamoyl-Ser-Phe-Gln-pNA), 93%.
On to `CCC/C=C\c1ccccc1/C=C/C(=O)N[C@H](Cc1ccc(O)cc1)C(=O)N(C)[C@@H](Cc1ccc(OC)cc1)C(=O)N(C)[C@@H](Cc1ccccc1)C(=O)OCc1c[nH]c(=O)[nH]c1=O`, for which the inhibition came to 75%.
Turning to `CCCCCCCCCCCCCCCC(=O)N[C@@H](Cc1ccc(O)cc1)C(=O)N[C@@H](Cc1ccc(O)cc1)C(=O)N[C@@H](Cc1ccc(O)cc1)C(=O)NCc1ccc(F)cc1F`, the inhibition turned out to be 92%.
Under `CCCCCCCCCCC(=O)N[C@@H](Cc1c[nH]cn1)C(=O)N[C@@H](Cc1ccccc1)C(=O)N[C@@H](Cc1ccc(O)cc1)C(=O)NCCCn1ccnc1` stands 101%; under `CC(=O)Nc1cc(C(=O)N2CCC[C@H]2C(=O)N[C@@H](C(=O)N[C@@H](CCC(=O)O)C(N)=O)C(C)C)ccc1[N+](=O)[O-]`, 111%.
As for `O=C(CNC(=O)[C@H](Cc1ccc(O)cc1)NCCc1ccc(F)cc1)N[C@@H](Cc1ccc(O)cc1)C(=O)N1CCOCC1`, the inhibition was 92%.
Under `CCCCCCCCCCCOc1ccc(C(=O)N[C@@H](Cc2c[nH]cn2)C(=O)N[C@@H](Cc2c[nH]cn2)C(=O)N[C@@H](Cc2c[nH]cn2)C(=O)OC)cc1` stands 87%.
Take `NCCCC[C@H](NC(=O)CCc1ccccc1)C(=O)N[C@@H](Cc1c[nH]cn1)C(=O)N[C@@H](CO)C(=O)NCc1cccc(F)c1`: the inhibition is 96%.
`CON(C)C(=O)[C@H](CCC(N)=O)NC(=O)[C@H](Cc1ccccc1)NC(=O)[C@@H](NC(=O)C(Br)C(Br)c1ccccc1)[C@@H](C)O` (some centres undefined): the inhibition is 102%.
Under `O=C(N[C@@H](Cc1ccc(O)cc1)C(=O)N[C@@H](Cc1ccc(O)cc1)C(=O)N[C@@H](Cc1ccc(O)cc1)C(=O)NC1CCCCC1)c1ccc(F)cc1F` stands 88%; under `NC(=O)CC[C@H](NC(=O)[C@H](Cc1ccccc1)NC(=O)[C@H](CO)NC(=O)CCc1ccccc1)C(=O)Nc1ccccc1` (Hydrocinnamoyl-Ser-Phe-Gln-NHPh), 90%.
Under `CC(C)C[C@H](NC(=O)/C=C/c1ccccc1)C(=O)N[C@@H](Cc1ccc(Br)cc1)C(=O)N[C@@H](Cc1ccccc1)C(=O)OCc1ccccc1` stands 55%; under `CCCCCCCCCCCCCCCC(=O)N[C@@H](Cc1ccc(O)cc1)C(=O)N[C@@H](Cc1ccc(O)cc1)C(=O)N[C@@H](Cc1ccc(O)cc1)C(=O)O` (Palmitoyl-Tyr-Tyr-Tyr-OH), 93%; under `CCCCCCCCCCC(=O)N[C@@H](Cc1c[nH]cn1)C(=O)N[C@@H](Cc1ccccc1)C(=O)N[C@@H](Cc1ccc(O)cc1)C(=O)O` (Undecanoyl-His-Phe-Tyr-OH), 70%.
Regarding `COc1ccc(C[C@@H](C(=O)N(C)[C@@H](Cc2ccccc2)C(=O)O)N(C)C(=O)[C@@H](Cc2ccc(O)cc2)NC(=O)OCc2ccccc2)cc1`, the inhibition amounted to 25%.
As for `CC(C)C[C@H](NC(=O)/C=C/c1ccccc1)C(=O)N[C@@H](Cc1ccccc1)C(=O)N[C@@H](Cc1ccccc1)C(=O)Nc1ccc([N+](=O)[O-])cc1Cl`, the figure is 104%.
Under `O=C(CCc1ccc(F)cc1)N[C@@H](Cc1ccc(O)cc1)C(=O)NCC(=O)N[C@@H](Cc1ccc(O)cc1)C(=O)NCc1ccccc1` stands 127%.
Under `CC(C)C[C@H](NC(=O)[C@@H]1CCCN1C(=O)/C=C/c1ccccc1)C(=O)N[C@@H](Cc1ccccc1)C(=O)NCc1ccc(F)cc1F` stands 26%; under `CCCCCCCCCCC(=O)NC(Cc1ccc(O)cc1)C(=O)N[C@@H](Cc1c[nH]cn1)C(=O)N[C@@H](Cc1c[nH]cn1)C(=O)NCC(O)CO` (some centres undefined), 89%.
Regarding `C[C@H](NC(=O)[C@@H](NC(=O)c1ccc(-c2ccccc2)cc1)[C@@H](C)O)C(=O)N[C@@H](CCC(N)=O)C(=O)NNc1ccccc1`, the inhibition stood at 96%.
In the case of `C[C@H](NC(=O)[C@@H](NC(=O)c1ccc(-c2ccccc2)cc1)[C@@H](C)O)C(=O)N[C@@H](CCC(=O)O)C(=O)O`, the inhibition was 96%.
As for `O=C(CCc1ccccc1)N[C@@H](CO)C(=O)N[C@@H](Cc1ccccc1)C(=O)N[C@@H](CO)C(=O)Nc1ccc(N2CCOCC2)cc1`, the figure is 95%.
As for `CCCCCCCCCCCCCCCCNC(=O)[C@H](Cc1ccc(O)cc1)NC(=O)CNC(=O)[C@H](Cc1ccc(O)cc1)NC(=O)c1ccc(F)cc1`, the figure is 89%; as for `CCCCCCCCCCCCCC(=O)OC[C@H](NC(=O)[C@@H]1CCCN1C(=O)[C@H](CCC(N)=O)NC(=O)c1coc(-c2ccccc2)n1)C(=O)O`, 36%.
As for `CC(=O)Nc1cc(C(=O)N2CCC[C@H]2C(=O)N[C@@H](C(=O)N[C@@H](CCC(=O)O)C(=O)Nc2ccc(F)c(Cl)c2)C(C)C)ccc1[N+](=O)[O-]`, the figure is 109%; as for `CCCCCCCCCCCCCC(=O)N[C@@H](Cc1ccc(O)cc1)C(=O)N[C@@H](Cc1ccc(O)cc1)C(=O)N[C@@H](Cc1ccc(O)cc1)C(=O)Nc1ccc(N2CCOCC2)cc1`, 94%; as for `CCCCCCCCCCCOc1ccc(C(=O)N[C@@H](Cc2c[nH]cn2)C(=O)N[C@@H](Cc2ccc(O)cc2)C(=O)N[C@@H](Cc2ccccc2)C(=O)N2CCOCC2)cc1`, 87%.
`O=C(CCc1ccc(F)cc1)N[C@@H](Cc1ccc(O)cc1)C(=O)NCC(=O)N[C@@H](Cc1ccc(O)cc1)C(=O)Nc1ccc(F)cc1`: the inhibition amounted to 80%.
On to `CCCCCCCCCCCOc1ccc(C(=O)N[C@@H](Cc2ccc(O)cc2)C(=O)N[C@@H](Cc2ccc(O)cc2)C(=O)N[C@@H](Cc2ccc(O)cc2)C(=O)Nc2ccccn2)cc1`, for which the inhibition was 72%.
As for `C[C@H](NC(=O)[C@@H](NC(=O)c1ccc(-c2ccccc2)cc1)[C@@H](C)O)C(=O)N[C@@H](CCC(N)=O)C(=O)Nc1nccs1`, the figure is 108%; as for `COC(=O)[C@H](Cc1ccc(O)cc1)NC(=O)CNC(=O)[C@H](C)NC(=O)/C=C/c1ccc(F)cc1`, 79%.
Under `CCCCCCCCCCC(=O)N[C@@H](Cc1c[nH]cn1)C(=O)N[C@@H](Cc1ccccc1)C(=O)N[C@@H](Cc1ccc(O)cc1)C(=O)Nc1ccccc1N` stands 34%; under `O=C(N[C@@H](Cc1ccc(O)cc1)C(=O)N[C@@H](Cc1ccc(O)cc1)C(=O)N[C@@H](Cc1ccc(O)cc1)C(=O)OCCCn1ccnc1)c1ccc(F)cc1F`, 96%; under `O=C(CNC(=O)[C@H](Cc1ccc(O)cc1)NC(=O)c1ccc(F)cc1)N[C@@H](Cc1ccc(O)cc1)C(=O)NCc1ccccc1`, 60%.
Under `COC(=O)[C@H](CO)NC(=O)CNC(=O)[C@H](Cc1ccccc1)NC(=O)c1coc(-c2ccccc2)n1` stands 115%; under `O=C(N[C@@H](Cc1cnc[nH]1)C(=O)N[C@@H](Cc1ccccc1)C(=O)N[C@@H](Cc1ccc(O)cc1)C(=O)O)OCc1ccc([N+](=O)[O-])cc1`, 61%; under `NC(=O)CC[C@H](NC(=O)[C@H](Cc1ccccc1)NC(=O)CNC(=O)CCc1ccccc1)C(=O)NNc1ccccc1`, 75%.
Consider `CCCCCCCCCCCOc1ccc(C(=O)N[C@@H](Cc2c[nH]cn2)C(=O)N[C@@H](Cc2c[nH]cn2)C(=O)N[C@@H](Cc2c[nH]cn2)C(N)=O)cc1`, for which the inhibition is 32%.
As for `O=C(CCc1ccccc1)N[C@@H](CO)C(=O)N[C@@H](Cc1ccccc1)C(=O)N[C@@H](CO)C(=O)Nc1ccccc1` (Hydrocinnamoyl-Ser-Phe-Ser-NHPh), the figure is 89%.
For `O=C(N[C@H](Cc1cnc[nH]1)C(=O)N[C@@H](Cc1ccc(O)cc1)C(=O)N[C@@H](Cc1ccccc1)C(=O)O)OCc1ccc(OCc2ccccc2)cc1`, the inhibition turned out to be 47%.
Turning to `CC[C@H](C)[C@H](NC(=O)[C@H](Cc1ccccc1)NC(=O)c1cccnc1)C(=O)N[C@@H](CCCNC(=N)N)C(=O)O` (Nicotinoyl-Phe-Ile-Arg-OH), the inhibition amounted to 119%.

Source of the values: ChEMBL document CHEMBL1153722, “Design, synthesis, and characterization of peptide-based rab geranylgeranyl transferase inhibitors” (J Med Chem, 2009).
